From ChEMBL document CHEMBL4371075, “α-Amino Diphenyl Phosphonates as Novel Inhibitors of Escherichia coli ClpP Protease” (J Med Chem, 2019)
Activity calls are given as the source filed them. No cut-off for these calls is given here.

Assays:
HeLa = experiment: Cytotoxicity against human HeLa cells after 48 hrs by CellTiter-Glo assay; type: cell-based
How it was run: (§1)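 Human cells seeded (2000 cells/well; A549 500 cells/well), 24 h at 37 °C, 5% CO2, then compounds added (final DMSO 1%), 1:3 dilution series from 100 µM, 48 h exposure. ATP read by CellTiter-Glo luminescence relative to DMSO-treated cells; DMSO (1%) negative and valinomycin (10 µM) positive controls; plates accepted at Z' > 0.5.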

[1] = target: ATP-dependent Clp protease proteolytic subunit (Escherichia coli (strain K12), UniProt P0A6G7); experiment: Inhibition of Escherichia coli C-terminal His6-tagged ClpP expressed Escherichia coli SG1146a using Suc-LY-AMC as substrate preincubated for 10 mins followed by substrate addition and measured over 1 hr by fluorescence assay
ATP-dependent Clp protease proteolytic subunit, sequence (P0A6G7 whole entry): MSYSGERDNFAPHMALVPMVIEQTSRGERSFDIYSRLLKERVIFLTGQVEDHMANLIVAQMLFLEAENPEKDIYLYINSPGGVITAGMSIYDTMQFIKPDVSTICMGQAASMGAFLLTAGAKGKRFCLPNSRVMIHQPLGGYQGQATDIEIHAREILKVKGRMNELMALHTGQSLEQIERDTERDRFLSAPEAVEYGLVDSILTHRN
How it was run: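 ClpP at 625 nM with compound serial dilutions (1:3 or 1:2) in 100 mM NaCl, 100 mM Hepes pH 7.5, 0.05% Brij 35, preincubated 10 min at 30 °C. Suc-LY-AMC added (75 µM), fluorescence (ex 350/em 435 nm) tracked 1 h at 30 °C against DMSO vehicle (2% v/v).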

alpha-chymotrypsin = alpha-chymotrypsin (Bos taurus, UniProt P00766); experiment: Inhibition of bovine alpha-chymotrypsin assessed as residual activity at 200 uM relative to control; conditions: cattle, read-out: Activity
How it was run: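 Bovine α-chymotrypsin (40 nM) with compound at 200 µM and Suc-LY-AMC (100 µM) in 150 mM NaCl, 10 mM CaCl2, 50 mM Tris-HCl, 0.05% Brij 35. AMC fluorescence read-out; residual activity relative to control without compound.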

A549 = experiment: Cytotoxicity against human A549 cells after 48 hrs by CellTiter-Glo assay; type: cell-based; conditions: A549, 48 h; how it was run: as §1
HepG2 = experiment: Cytotoxicity against human HepG2 cells after 48 hrs by CellTiter-Glo assay; type: cell-based; conditions: HepG2, 48 h; how it was run: as §1
[2] = target: ATP-dependent Clp protease proteolytic subunit (Escherichia coli (strain K12)) (UniProt P0A6G7); experiment: Inhibition of Escherichia coli C-terminal His6-tagged ClpP expressed Escherichia coli SG1146a at 200 uM using Suc-LY-AMC as substrate preincubated for 10 mins followed by substrate addition and measured over 1 hr by fluorescence assay relative to control
ATP-dependent Clp protease proteolytic subunit (Escherichia coli (strain K12)), sequence (P0A6G7 whole entry): as above
How it was run: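 E. coli ClpP (625 nM) in 100 mM NaCl, 100 mM Hepes pH 7.5, 0.05% Brij 35, preincubated with compound (200 µM final, triplicates) 10 min at 30 °C. Suc-LY-AMC added (75 µM), fluorescence (ex 350/em 435 nm) followed over 1 h at 30 °C. Inhibition relative to 2% DMSO vehicle; Z-LY-CMK (200 µM) positive control; plates valid at Z' > 0.6.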

[3] = tested on: Escherichia coli ClpP (C-terminal His6-tagged); experiment: Selectivity index, ratio of EC50 for human A549 cells to IC50 for Escherichia coli C-terminal His6-tagged ClpP expressed Escherichia coli SG1146a; type: toxicity; conditions: read-out: Selectivity Index
[4] = target: ATP-dependent Clp protease proteolytic subunit (Escherichia coli (strain K12)) (UniProt P0A6G7); experiment: Reversible binding affinity to Escherichia coli C-terminal His6-tagged ClpP expressed Escherichia coli SG1146a up to 320 uM measured after cessation of compound treatment by SPR analysis
How it was run: (§2)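 His-tagged E. coli ClpP amine-coupled to chip (80 µg/mL in 10 mM sodium acetate pH 4). Running buffer 150 mM NaCl, 10 mM Hepes, 3 mM EDTA, 0.05% Tween-20, 3.2% DMSO; 20 µL/min, 6 min injection, up to 300 s dissociation; 2.5–320 µM range. Reference-channel subtracted, DMSO/bulk-shift corrected; return to baseline after injection end judged.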

Escherichia coli [5] = experiment: Growth inhibition of tolC-deficient Escherichia coli JW5503 at 100 uM measured after 24 hrs relative to control; type: functional; conditions: JW5503, 24 h, read-out: GI
How it was run: (§3)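 Single colony in saline, adjusted in MHB; final inoculum 5x10^5 CFU/mL, compound 100 µM in triplicate, 2% DMSO and ciprofloxacin controls. 37 °C, 500 rpm shaking; OD600 at time 0 and later time points to quantify growth.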

Escherichia coli [6] = experiment: Growth inhibition of ClpP-deficient Escherichia coli JW0427-1 at 50 uM measured after 24 hrs in presence of efflux pump substrate PAbetaN relative to control; type: functional; conditions: JW0427-1, 24 h, read-out: GI
How it was run: (§4)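 E. coli BW25-113 wild type or ΔclpP JW0427-1 grown with compound (50 µM) plus efflux pump substrate PAβN (25 µg/ml); growth inhibition read as OD600 at 24 h, 37 °C with shaking.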

Escherichia coli [7] = experiment: Growth inhibition of wild-type Escherichia coli BW25113 at 50 uM measured after 24 hrs in presence of efflux pump substrate PAbetaN relative to control; type: functional; conditions: BW25113, 24 h, read-out: GI; how it was run: as §4
[8] = target: ATP-dependent Clp protease proteolytic subunit (Escherichia coli (strain K12)) (UniProt P0A6G7); experiment: Reversible binding affinity to Escherichia coli C-terminal His6-tagged ClpP expressed Escherichia coli SG1146a up to 80 uM measured after cessation of compound treatment by SPR analysis; how it was run: as §2
Escherichia coli [9] = experiment: Growth inhibition of wild-type Escherichia coli BW25113 at 100 uM under nitric oxide stress condition measured at 1 hr time interval for 15 to 24 hrs in presence of DPTA NONOate; type: functional, organism-based
How it was run: (§5)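 E. coli BW25-113 and isogenic ΔclpP JW0427-1, grown overnight in MHB, diluted 1:100 in M9 + 10 mM glucose to OD600 ~0.3; assayed at OD600 0.1 with compound 100 µM, with or without DPTA NONOate (2 mM) for NO stress. 37 °C, 500 rpm; OD600 hourly for 15 or 24 h; mean of three independent experiments ± standard deviation.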

Escherichia coli [10] = experiment: Growth inhibition of ClpP-deficient Escherichia coli JW0427-1 at 100 uM measured at 1 hr time interval for 15 to 24 hrs; type: functional, organism-based; how it was run: as §5
Escherichia coli [11] = experiment: Growth inhibition of wild-type Escherichia coli BW25113 at 100 uM measured at 1 hr time interval for 15 to 24 hrs; type: functional, organism-based; how it was run: as §5
Escherichia coli [12] = experiment: Growth inhibition of ClpP-deficient Escherichia coli JW0427-1 at 100 uM under nitric oxide stress condition measured at 1 hr time interval for 15 to 24 hrs in presence of DPTA NONOate; type: functional, organism-based; how it was run: as §5
Staphylococcus aureus = experiment: Growth inhibition of Staphylococcus aureus ATCC 29213 at 100 uM measured after 24 hrs relative to control; type: functional; conditions: ATCC 29213, 24 h, read-out: GI; how it was run: as §3

SMILES	EC50 (HeLa) [µM]	IC50 [1] [µM]	activity at 200 µM (alpha-chymotrypsin) [%]	EC50 (A549) [µM]	EC50 (HepG2) [µM]	inhibition [2] [%]	selectivity ratio [3]	Activity [4]	inhibition of growth at 100 µM (Escherichia coli [5]) [%]	inhibition of growth at 50 µM (Escherichia coli [6]) [%]	inhibition of growth at 50 µM (Escherichia coli [7]) [%]	Activity [8]	growth inhibition (GI) (Escherichia coli [9])	growth inhibition (GI) (Escherichia coli [10])	growth inhibition (GI) (Escherichia coli [11])	growth inhibition (GI) (Escherichia coli [12])	inhibition of growth at 100 µM (Staphylococcus aureus) [%]
C[C@H](NC(=O)[C@H](CO)NC(=O)c1cccs1)C(=O)NC(Cc1ccc(NC(=N)N)cc1)P(=O)(Oc1ccccc1)Oc1ccccc1 (some centres undefined)	≥ 100	49.5	≥ 100	≥ 100	≥ 100	90	–	–	–	–	–	–	–	–	–	–	–
O=C(NC(Cc1ccc(C(F)(F)F)cc1)P(=O)(Oc1ccccc1)Oc1ccccc1)OCc1ccccc1 (centres undefined)	≥ 100	14.2	93.9	≥ 100	≥ 100	100	–	–	–	–	–	–	–	–	–	–	–
COc1cccc(C(NC(=O)OCc2ccccc2)P(=O)(Oc2ccccc2)Oc2ccccc2)n1 (centres undefined)	≥ 100	38	≥ 100	≥ 100	≥ 100	100	–	–	–	–	–	–	–	–	–	–	–
O=C(NC(c1ccc(NC(=O)C(F)(F)F)cc1)P(=O)(Oc1ccccc1)Oc1ccccc1)OCc1ccc2c(c1)OCO2 (centres undefined)	≥ 100	8.2	46	41.5	≥ 100	93	< 10	Active	–	–	–	–	–	–	–	–	–
N=C(N)c1ccc2cc(C(NC(=O)OCc3ccccc3)P(=O)(Oc3ccccc3)Oc3ccccc3)ccc2c1 (centres undefined)	19.9	79.7	≥ 100	25.6	28.3	81	–	–	98.9	99.4	98.5	–	–	–	–	–	–
O=C(NC(c1c[nH]c2ccc(Cl)cc12)P(=O)(Oc1ccccc1)Oc1ccccc1)OCc1ccccc1 (centres undefined)	19.9	100	≥ 100	5.9	10.5	88	–	–	–	–	–	–	–	–	–	–	–
O=C(NC(c1ccc(N2CCNCC2)cc1)P(=O)(Oc1ccccc1)Oc1ccccc1)OCc1ccccc1 (centres undefined)	8.6	0.6	≥ 100	0.4	1.1	100	–	–	69.9	–	–	Active	–	–	–	–	–
Nc1cccc(C(NC(=O)OCc2ccccc2)P(=O)(Oc2ccccc2)Oc2ccccc2)c1 (centres undefined)	≥ 100	0.5	17.9	27.5	23.8	100	–	Active	–	–	–	–	Active	inactive	inactive	inactive	–
COC(=O)NC(c1ccc(C(=N)N)cc1)P(=O)(Oc1ccccc1)Oc1ccccc1 (centres undefined)	≥ 100	48.1	≥ 100	≥ 100	≥ 100	93	–	–	–	–	–	–	–	–	–	–	–
CN(C)c1ccc(C(NC(=O)OCc2ccccc2)P(=O)(Oc2ccccc2)Oc2ccccc2)cc1 (centres undefined)	≥ 100	0.6	≥ 100	65.6	28.4	100	–	Active	–	–	–	–	–	–	–	–	–
Nc1ccc(C(NC(=O)OCc2ccccc2)P(=O)(Oc2ccccc2)Oc2ccccc2)cc1 (centres undefined)	≥ 100	39.8	≥ 100	57.8	≥ 100	96	< 10	–	–	–	–	–	–	–	–	–	–
N=C(N)N1CC(C(NC(=O)OCc2ccccc2)P(=O)(Oc2ccccc2)Oc2ccccc2)C1 (centres undefined)	≥ 100	71.3	≥ 100	≥ 100	≥ 100	100	–	–	99	–	–	–	–	–	–	–	99.9
O=C(NC(CCc1ccc([N+](=O)[O-])cc1)P(=O)(Oc1ccccc1)Oc1ccccc1)OCc1ccccc1 (centres undefined)	≥ 100	13.1	≥ 100	≥ 100	≥ 100	100	–	–	–	–	–	–	–	–	–	–	–
